Bioassay records: PubChem BioAssay, several laboratories
UPR CHOP act = apoptotic UPR (CHOP) activation; CHO-CHOP luciferase reporter, luminescence; percent of tunicamycin response over DMSO baseline; activation, % at 10 µM; actives 0.34% (n = 330,000); AID 449763;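 active means at 10 µM dose, activation of 40% or more, normalized to positive control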;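 further: 100% = tunicamycin at 10 µg/mL and 0% = DMSO alone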
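System: CHO CHOP reporter cells. Amount: 500 cells per well. Buffer or medium: F12 medium, 10% FBS. Compound dosing: one dose, 10 µM in 0.5% DMSO. Incubation: 6 h compound exposure at 37 °C after overnight seeding. Technique: Steady-Glo luciferase luminescence. Benchmarks: tunicamycin and DMSO controls.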
Mdm2 MdmX PPI = inhibitors of human Mdm2/MdmX interaction. actives 3% (n = 330,000). inhibition, % at 8 µM. O15151+Q00987. SaOS-2 split-luciferase Mdm2/MdmX complementation, luminescence;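 active means inhibition of at least 50% at 8 µM in the primary screen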
Target sequence (O15151 whole entry, looked up): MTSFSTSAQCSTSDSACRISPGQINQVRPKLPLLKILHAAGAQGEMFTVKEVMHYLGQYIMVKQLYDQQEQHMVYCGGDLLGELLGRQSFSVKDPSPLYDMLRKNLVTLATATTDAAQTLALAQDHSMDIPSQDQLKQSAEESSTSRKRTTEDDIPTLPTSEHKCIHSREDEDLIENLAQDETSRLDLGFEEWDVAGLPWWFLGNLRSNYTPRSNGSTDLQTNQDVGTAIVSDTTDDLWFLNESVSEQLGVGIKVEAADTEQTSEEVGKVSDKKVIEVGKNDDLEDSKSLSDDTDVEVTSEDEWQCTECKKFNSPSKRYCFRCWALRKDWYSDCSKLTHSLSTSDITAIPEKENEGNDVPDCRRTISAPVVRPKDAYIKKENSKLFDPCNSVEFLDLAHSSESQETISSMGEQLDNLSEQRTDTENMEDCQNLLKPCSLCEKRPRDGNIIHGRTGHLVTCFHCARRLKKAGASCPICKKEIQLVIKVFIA
Target sequence (Q00987 whole entry, looked up): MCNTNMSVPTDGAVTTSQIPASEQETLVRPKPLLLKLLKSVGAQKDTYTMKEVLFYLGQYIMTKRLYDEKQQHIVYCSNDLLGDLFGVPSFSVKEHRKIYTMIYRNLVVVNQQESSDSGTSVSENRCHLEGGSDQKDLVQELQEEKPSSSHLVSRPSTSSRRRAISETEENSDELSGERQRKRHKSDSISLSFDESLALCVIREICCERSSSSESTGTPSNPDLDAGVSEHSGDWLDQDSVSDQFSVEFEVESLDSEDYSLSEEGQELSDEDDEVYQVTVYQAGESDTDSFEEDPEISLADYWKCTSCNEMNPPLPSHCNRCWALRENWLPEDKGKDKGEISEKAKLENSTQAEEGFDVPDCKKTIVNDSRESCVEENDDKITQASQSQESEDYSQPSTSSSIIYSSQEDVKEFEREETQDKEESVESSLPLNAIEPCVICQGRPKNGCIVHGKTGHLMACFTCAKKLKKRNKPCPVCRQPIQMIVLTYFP
ABHD5 PLIN5 PPI = inhibitors of human ABHD5-perilipin-5 interaction; Q00G26+Q8WTS1; actives 0.78% (n = 360,000); inhibition, % at 4 µM; Split G. princeps luciferase complementation, luminescence, 4 h; AID 602281;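 active means inhibition above the mean inhibition across every tested compound plus 3 SD, cut at about 22% in these data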;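 further: 0% = DMSO only wells and the 100% control is not disclosed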
Exocytosis inh = lytic granule exocytosis inhibition; TALL-104 LAMP-1 surface exposure, flow cytometry; cells stimulated with thapsigargin and PMA; inhibition, % at 10 µM; actives 0.66% (n = 360,000);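 active means inhibition above about 55%, limit read from the data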
XBP1 UPR activ = activators of adaptive arm of unfolded protein response (XBP1); activation, % at 20 µM; actives 0.33% (n = 330,000); CHO-XBP1 luciferase reporter, IRE1-XBP1 UPR activation, luminescence; percent of tunicamycin response, DMSO as zero; AID 463104;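 active means versus positive control, 20 µM dose yields 30% or more activation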;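 further: 100% = tunicamycin at 10 µg/mL and 0% = DMSO only wells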
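Assay system: CHO-XBP1 luciferase reporter cells; Schedule: 6 h treatment, 37 °C; Detection: glow luminescence from Steady-Glo reagent; Benchmarks: high control tunicamycin 10 µg/mL final, low control DMSO vehicle only.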
Mdm2 MdmX conf = confirmation of human Mdm2/MdmX interaction inhibitors; inhibition, % at 8 µM; actives 55% (n = 10,000); shares compounds with Mdm2 MdmX PPI; Mdm2-MdmX binding, luminescent assay; in the data active means inhibition above about 40%
FLuc counter = counter-screen for Mdm2/MdmX inhibitors: full-length luciferase | shares compounds with Mdm2 MdmX PPI | SaOS-2 full-length luciferase counterscreen, luminescence | inhibition, % at 8 µM | actives 77% (n = 6,200) | AID 504607;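 active means mean inhibition at 8 µM reaching about 37%, which flags the compound as non-specific, limit read from the data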;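 further: p53-null SaOS-2 cells with luciferase driven by a doxycycline-inducible promoter; compound on cells about two nights before reading with doxycycline added after day one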
An asterisk follows results filed as active; nt = no result given. A selection: hits, their analogues and other compounds. The true share with any hit is near 4%.

SMILES	UPR CHOP act	Mdm2 MdmX PPI	ABHD5 PLIN5 PPI	Exocytosis inh	XBP1 UPR activ	Mdm2 MdmX conf	FLuc counter
COc1ccc(-n2nc(C(=O)NCC(=O)Nc3ccccn3)c3ccccc3c2=O)cc1Cl	15.0	88.1*	0.2	-6.0	5.8	17.0	nt
COc1ccc2nc(NC(=O)/C=C/c3ccc4c(c3)OCO4)sc2c1	-0.7	82.8*	nt	nt	1.1	52.4*	35.2
CCOC(=O)c1c(NC(C)=O)sc2c(OCCN(CC)CC)c(Br)ccc12	-0.9	55.2*	6.5	8.8	-2.1	14.4	nt
CC(=O)c1cccc(NC(=O)c2ccc3c(c2)CCCC3)c1	6.3	-109.2	-5.8	-0.2	-0.2	nt	nt
COc1cc(C)c(S(=O)(=O)n2c([N+](=O)[O-])cnc2C)cc1C	0.7	14.8	-2.0	-4.0	-3.7	nt	nt
Cc1ccc(-c2nc3ccsc3c(=O)[nH]2)cc1	4.4	-53.2	-3.0	0.3	-0.5	nt	nt
c1ccc2c(-c3c[nH]c4ccccc34)c3ccccc3nc2c1	-1.2	35.6	4.2	8.8	1.0	nt	nt
COc1ccc(OCC(=O)Nc2ccccc2-c2ccccc2)cc1	1.5	52.7*	-0.3	-2.3	2.4	59.4*	62.1*
COc1cc(C(CCN2CCCC2)c2c(OC)cc(OC)c3c(C)cc(=O)oc23)cc(OC)c1OC (stereo not given)	0.1	14.7	2.8	-7.3	1.9	nt	nt
CN1CCCC1(C)C(=O)Nc1ccc(-n2cccc2)cc1 (stereo not given)	nt	nt	12.2	-0.6	nt	nt	nt
CCCc1cc(=O)oc2cc(C)cc(OC(=O)c3ccco3)c12	-1.5	10.9	4.9	-4.5	0.0	nt	nt
COCCNC(=O)/C(C#N)=C/c1ccc2c(c1)OCO2	1.7	15.5	-4.6	5.2	0.8	nt	nt
Cc1n[nH]c(C)c1N=Nc1cc(Cl)ccc1Cl	1.9	52.1*	0.7	2.5	1.8	39.6	38.6*
Cc1nc(S(=O)(=O)N(C)c2ccccc2)c(C#N)c(C)c1Cl	-1.3	96.2*	-5.5	-5.6	-1.4	93.4*	57.4*
CCOC(=O)c1c(NC(=O)c2ccc(C)cc2)sc2c1CC(C)(C)NC2(C)C	1.7	92.7*	nt	nt	6.5	47.0*	95.9*
COC(=O)[C@@]1(Cc2ccc(F)cc2)[C@H]2c3cc(C(=O)N(C)C)n(CCc4ccc(OC)c(Br)c4)c3C[C@H]2CN1C(=O)c1ccccc1	6.5	67.1*	-0.4	2.9	2.9	29.6	nt
Cc1ccc2cc(S(=O)(=O)NCCCC(=O)O)ccc2c1	-1.5	15.8	3.0	0.3	-4.0	nt	nt
CN(C)c1ccc(C(=O)Nc2ccc(O)c3c(=O)cc(-c4ccccc4Cl)oc23)cc1	-1.6	-3.7	-11.8	6.7	-0.2	nt	nt
Cc1nc2c(C)cccc2cc1C(=O)N/N=C/c1ccc(N(C)C)cc1	-0.9	50.1*	-6.4	-6.2	-1.0	49.4*	57.2*
CCn1c(=O)cc(SCC(=O)N2CCOCC2)c2ccccc21	-2.1	39.1	0.2	0.3	-1.3	nt	nt
NC(=O)N1N=C2/C(=C/c3ccccc3)CCCC2C1c1ccccc1 (stereo not given)	-0.2	24.5	-0.6	10.8	0.9	nt	nt
C=CCn1c(SCC(=O)Nc2sccc2C(N)=O)nc2sc(CC)cc2c1=O	-2.0	59.1*	8.2	-2.8	0.8	38.5	74.4*
CSc1ccc(CN(C)CC(=O)NCCc2ccccc2)cc1	0.6	8.8	4.8	-0.7	0.3	nt	nt
CCCCCCN(C(=O)CCCCCN1C(=O)NC(c2ccc(-c3ccccc3)cc2)C(C(=O)OCc2ccccc2)=C1C)C(C(=O)NCCCC)c1ccc(OCC(=O)OC)cc1 (stereo not given)	1.1	8.0	nt	nt	-0.8	nt	nt
O=C(c1ccoc1)N1CCCC(CO)(CCCc2ccccc2)C1 (stereo not given)	0.0	15.8	1.7	1.2	-3.9	nt	nt
SMILES	UPR CHOP act	Mdm2 MdmX PPI	ABHD5 PLIN5 PPI	Exocytosis inh	XBP1 UPR activ	Mdm2 MdmX conf	FLuc counter
CCOC(=O)C1(CCOc2ccccc2)CCN(Cc2ccc(O)c(Cl)c2)CC1	0.7	-36.0	-5.0	2.7	-3.3	nt	nt
CCCNc1cc(=O)n(C)c(=O)n1C	2.8	2.6	4.4	-0.6	-0.5	nt	nt
COCCn1c(C)cc(O)c(C(=O)Nc2cccc(Cl)c2)c1=O	3.6	64.9*	-0.1	2.4	-6.0	51.8*	41.6*
Cc1cc(NC(=O)/C=C/c2ccccc2Cl)n(-c2nc3ccccc3[nH]2)n1	9.0	-8.2	0.7	3.9	4.4	nt	nt
COc1ccc(-c2csc(NC(=O)c3ccccc3NS(=O)(=O)c3ccc(C)cc3)n2)cc1	2.0	83.5*	0.5	28.5	1.6	64.5*	54.1*
CC(C)C1Cc2c(sc3[nH]c(=S)n(Cc4ccccc4)c(=O)c23)CO1 (stereo not given)	5.3	52.8*	-2.6	4.1	1.3	-5.0	nt
Cc1c([N+](=O)[O-])c2ccc(O)cc2n1-c1ccccc1	-3.1	66.5*	4.0	-2.8	-2.1	65.4*	19.3
CC(=O)c1c(-c2ccccc2)[nH]c2ccccc12	-0.9	51.9*	1.8	-6.1	-1.2	32.8	nt
CCOc1ccc(OCC)c(NC(=O)CN2CCN(c3cccc(C)c3)CC2)c1	-1.0	18.2	1.8	-1.7	-0.9	nt	nt
CCc1ccc2c(c1)/C(=N/N(C)C(=S)NC)C(=O)N2	0.8	-18.1	-1.2	1.8	1.0	nt	nt
O=[N+]([O-])c1ccc2ncnc(Nc3ccc4c(c3)OCCO4)c2c1	0.1	56.3*	-1.8	0.3	-4.2	57.7*	29.6
COc1cccc(-c2ccc3ncnc(NCc4cccs4)c3c2)c1	-0.5	64.2*	10.8	-2.1	-0.9	50.8*	39.4*
COc1ccc(-c2nn(-c3ccccc3C)cc2CNCc2cccnc2)cc1F	-1.1	10.4	5.3	-1.4	-1.7	nt	nt
Cc1cccc(NS(=O)(=O)c2ccc(-c3cnc(C4CC4)o3)cc2)c1C	1.0	84.9*	0.1	6.8	13.4	65.5*	75.6*
O=C(Nc1cccc(-c2nc3ccccc3[nH]2)c1)c1cccc(NC(=O)c2ccco2)c1	8.4	100.2*	4.8	1.7	-1.6	29.2	56.0*
C/C(=N\Nc1nc2ccccc2[nH]1)c1ccc([N+](=O)[O-])cc1	2.3	55.3*	2.6	5.1	5.1	2.0	nt
O=C(Nc1c2ccccc2nc2ccccc12)C(Cl)(Cl)Cl	-5.1	62.3*	4.9	23.9	-8.2	48.3*	33.7
O=C(CSc1ccc(C(F)(F)F)cc1[N+](=O)[O-])Nc1ccccc1	-0.2	-9.2	-2.8	-2.9	-1.0	nt	nt
CCCCOC(=O)N1CCOCCOCCOCC1	0.2	3.9	3.6	-3.0	0.0	nt	nt
COC(=O)c1[nH]c2ccc(Br)cc2c1NC(=O)CN1CCN(C2CCCCC2)CC1	8.2	99.4*	8.3	19.5	8.0	99.0*	51.2*
CN1CCC(Oc2ccc(Sc3ccccc3)cc2)CC1	4.7	13.5	7.8	-2.7	3.6	nt	nt
